3 compounds from ChEMBL document CHEMBL1122206, “Use of adenine nucleotide derivatives to assess the potential of exo-active-site-directed reagents as species- or isozyme-specific enzyme inactivators. 5. Interactions of adenosine 5'-triphosphate derivatives with rat pyruvate kinases, Escherichia coli thymidine kinase, and yeast and rat …” (1982) can be followed below.

Assay [1] deals with T1, Hexokinase-2 (Rattus norvegicus) (UniProt P27881).
T1 sequence (whole entry): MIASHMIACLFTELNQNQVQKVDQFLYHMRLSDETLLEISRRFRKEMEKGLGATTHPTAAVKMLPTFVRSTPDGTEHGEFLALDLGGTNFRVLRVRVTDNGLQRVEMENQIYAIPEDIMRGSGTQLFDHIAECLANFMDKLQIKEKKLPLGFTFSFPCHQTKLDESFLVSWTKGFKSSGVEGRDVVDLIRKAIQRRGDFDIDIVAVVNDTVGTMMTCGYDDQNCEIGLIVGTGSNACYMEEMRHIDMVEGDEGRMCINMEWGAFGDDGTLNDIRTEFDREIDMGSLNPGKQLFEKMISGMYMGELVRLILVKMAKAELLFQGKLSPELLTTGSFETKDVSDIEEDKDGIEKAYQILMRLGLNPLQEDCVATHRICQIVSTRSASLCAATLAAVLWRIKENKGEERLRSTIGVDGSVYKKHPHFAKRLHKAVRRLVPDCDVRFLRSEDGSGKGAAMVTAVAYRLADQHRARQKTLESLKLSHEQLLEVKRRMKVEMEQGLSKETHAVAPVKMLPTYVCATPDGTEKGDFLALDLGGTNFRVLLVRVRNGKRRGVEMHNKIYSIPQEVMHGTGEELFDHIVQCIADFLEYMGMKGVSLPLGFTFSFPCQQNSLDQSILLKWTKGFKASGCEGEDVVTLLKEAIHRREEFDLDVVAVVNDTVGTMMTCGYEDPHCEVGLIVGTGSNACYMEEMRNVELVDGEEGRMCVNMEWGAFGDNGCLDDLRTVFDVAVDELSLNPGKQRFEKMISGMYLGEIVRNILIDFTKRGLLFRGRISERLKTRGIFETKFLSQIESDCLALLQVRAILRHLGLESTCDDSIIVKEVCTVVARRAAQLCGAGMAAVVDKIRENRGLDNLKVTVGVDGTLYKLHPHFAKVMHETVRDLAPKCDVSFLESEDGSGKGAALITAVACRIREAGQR
Kind of assay: Substrate activity against Rat hexokinase II as 1:1 Mg complex at 5.0 mM. In short, it runs like this:
(§1)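 Hexokinase activity read at 22 °C as A340 change, coupled to glucose-6-phosphate dehydrogenase, in 0.05 M Tris-HCl pH 7.6 with 6.6 mM MgCl2, 10 mM α-D-glucose and 0.93 mM NADP. Donor was 5.0 mM MgATP derivative (1:1 Mg complex) in place of ATP. Yeast HK was isoelectric-focused. Rat HK I and III came from electrofocused liver extract, HK II from dialysed muscle extract.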

The target in assay [2] is T2, Hexokinase-1 (Rattus norvegicus) (UniProt P05708).
T2 sequence (whole entry): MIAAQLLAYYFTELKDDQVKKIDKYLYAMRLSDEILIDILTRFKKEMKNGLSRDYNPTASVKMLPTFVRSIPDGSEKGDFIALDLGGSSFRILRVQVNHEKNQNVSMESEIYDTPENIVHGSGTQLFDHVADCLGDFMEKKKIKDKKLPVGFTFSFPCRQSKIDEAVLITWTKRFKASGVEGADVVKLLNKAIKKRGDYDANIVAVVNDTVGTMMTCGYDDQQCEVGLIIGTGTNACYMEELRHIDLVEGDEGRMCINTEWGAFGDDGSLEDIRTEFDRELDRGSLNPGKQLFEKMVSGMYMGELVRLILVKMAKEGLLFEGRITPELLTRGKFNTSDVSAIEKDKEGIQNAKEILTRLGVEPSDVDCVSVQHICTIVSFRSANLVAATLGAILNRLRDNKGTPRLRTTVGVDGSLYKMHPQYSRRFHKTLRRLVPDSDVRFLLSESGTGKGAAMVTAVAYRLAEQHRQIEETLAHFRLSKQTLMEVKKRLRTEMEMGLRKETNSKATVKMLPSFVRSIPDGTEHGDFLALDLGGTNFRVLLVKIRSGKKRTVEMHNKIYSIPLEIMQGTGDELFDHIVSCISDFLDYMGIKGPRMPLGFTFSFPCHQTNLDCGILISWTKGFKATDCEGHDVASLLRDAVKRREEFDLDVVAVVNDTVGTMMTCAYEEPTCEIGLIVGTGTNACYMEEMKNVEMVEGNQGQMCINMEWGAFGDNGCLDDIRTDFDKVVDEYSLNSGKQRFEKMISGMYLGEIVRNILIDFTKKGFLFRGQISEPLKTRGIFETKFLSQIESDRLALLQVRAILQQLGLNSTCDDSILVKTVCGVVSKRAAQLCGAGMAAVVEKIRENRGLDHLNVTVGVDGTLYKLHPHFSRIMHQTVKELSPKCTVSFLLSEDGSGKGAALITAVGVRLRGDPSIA
Kind of assay: Time dependent inhibition of Hexokinase type I activity after 6 h, at 22 degrees celsius, at 5 mM compound.

In assay [3] the target is Thymidine kinase (Escherichia coli) (UniProt P23331). Kind of assay: Compound was tested for the lose of thymidine kinase activity after 6 hr, at 0 degrees celsius, with 10 mM ATP derivative. values were expressed in percent.
In assay [4] the test system is Saccharomyces cerevisiae. The assay is described as follows: Time dependent inhibition of hexokinase activity after 6 hr, at 22 degrees celsius, with 5 mM ATP derivative in yeast.
Assay [5] is described as follows: (§2) Extent of inactivation caused by the compound was reported. Format: functional.
The target in assay [6] is T2, Hexokinase-1 (Rattus norvegicus). The assay is described as follows: Substrate activity for rat hexokinase I as 1:1 Mg complex at 5.0 mM. In short, it runs like this:
as §1

Assay [7] concerns the target T3, Hexokinase-3 (Rattus norvegicus) (UniProt P27926).
T3 sequence (whole entry): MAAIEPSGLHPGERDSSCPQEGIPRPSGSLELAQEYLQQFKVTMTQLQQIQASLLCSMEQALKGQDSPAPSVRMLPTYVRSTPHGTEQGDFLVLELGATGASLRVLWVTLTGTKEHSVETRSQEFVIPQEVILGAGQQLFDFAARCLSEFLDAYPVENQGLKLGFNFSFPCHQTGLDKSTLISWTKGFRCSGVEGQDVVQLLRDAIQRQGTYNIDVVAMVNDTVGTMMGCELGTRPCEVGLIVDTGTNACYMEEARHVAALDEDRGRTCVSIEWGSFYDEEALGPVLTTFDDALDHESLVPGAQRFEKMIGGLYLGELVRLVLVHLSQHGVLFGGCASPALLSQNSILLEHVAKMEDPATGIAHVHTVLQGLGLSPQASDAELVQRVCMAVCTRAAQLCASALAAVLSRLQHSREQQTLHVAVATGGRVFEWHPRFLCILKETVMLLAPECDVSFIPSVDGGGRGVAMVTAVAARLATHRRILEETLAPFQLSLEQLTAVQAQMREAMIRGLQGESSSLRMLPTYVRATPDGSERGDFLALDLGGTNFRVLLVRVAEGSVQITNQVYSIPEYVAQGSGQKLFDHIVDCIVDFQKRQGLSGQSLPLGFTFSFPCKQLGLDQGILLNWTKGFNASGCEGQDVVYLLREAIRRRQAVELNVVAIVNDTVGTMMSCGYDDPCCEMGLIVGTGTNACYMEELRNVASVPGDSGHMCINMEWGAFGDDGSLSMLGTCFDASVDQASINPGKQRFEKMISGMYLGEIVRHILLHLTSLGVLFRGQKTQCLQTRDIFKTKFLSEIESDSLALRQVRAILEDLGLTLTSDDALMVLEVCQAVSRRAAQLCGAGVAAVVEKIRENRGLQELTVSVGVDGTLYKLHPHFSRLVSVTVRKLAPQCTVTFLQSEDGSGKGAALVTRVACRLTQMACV
Kind of assay: Substrate activity for rat hexokinase III as 1:1 Mg complex at 5.0 mM. Put shortly:
as §1

The test system of assay [8] is Saccharomyces cerevisiae. Kind of assay: Substrate activity against yeast hexokinase as 1:1 Mg complexes at 5.0 mM. In short, it runs like this:
as §1

Assay [9] deals with T3, Hexokinase-3 (Rattus norvegicus). The assay is described as follows: Time dependent inhibition of Hexokinase type III activity after 6 h, at 22 degrees celsius, at 5 mM.
The species entered for assay [10] is Rattus norvegicus. The assay is described as follows: Compound was tested for the affinity to Rat pyruvate kinase relative to the normal substrate. Affinity is expressed as KM (ATP or ADP)/ Ki of inhibitor. In kind it is functional.
In assay [11] the target is T1, Hexokinase-2 (Rattus norvegicus). The assay is described as follows: Time dependent inhibition of hexokinase 2 activity after 6 h, at 5 mM compound.
In assay [12] the target is Thymidine kinase (Escherichia coli) (UniProt P23331). The assay is described as follows: Compound was tested for the initial inhibition of thymidine kinase by 1.4 mM compound in the presence of 5.7 mM ATP in Escherichia coli.
The nature of assay [13]: Substrate concentration for half maximal velocity was reported for rat hexokinase III. In short, it runs like this:
(§3)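 Coupled glucose-6-phosphate dehydrogenase/NADP assay: A340 rate at 22 °C in 0.05 M Tris-HCl pH 7.6 with 6.6 mM MgCl2, 10 mM α-D-glucose and 0.93 mM NADP, nucleotide varied. KM was taken from linear double-reciprocal plots. Rat HK I and III came from electrofocused, dialysed liver extract, HK II from dialysed muscle extract, and yeast HK was isoelectric-focused.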

Assay [14] in a line: Substrate concentration for half maximal velocity was reported for yeast hexokinase. Put shortly: as §3
Assay [15] is described as follows: Substrate concentration for half maximal velocity was reported for rat hexokinase I. Put shortly:
as §3

Assay [16] is described as follows: Compound was tested for substrate constants with rat hexokinase. Maximal velocity Vmax was reported. Put shortly:
(§4)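 Hexokinase KM and Vmax taken from linear double-reciprocal plots of initial velocity vs. nucleotide level. Assays at 22 °C, coupled to glucose-6-phosphate dehydrogenase (A340), in 0.05 M Tris-HCl pH 7.6 with 6.6 mM MgCl2, 10 mM glucose and 0.93 mM NADP. Yeast HK was isoelectric-focused. Rat HK I and III came from liver, HK II from muscle (male Sprague-Dawley).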

Assay [17] in a line: Substrate concentration for half maximal velocity was reported for rat hexokinase II. Put shortly: as §3
Assay [18] can be described thus: Compound was tested for substrate constants with yeast hexokinase. Maximal velocity Vmax was reported. Put shortly:
as §4

A short description of assay [19]: Compound was tested for the affinity relative to the normal substrate. Affinity is expressed as KM (ATP or ADP)/ Ki of inhibitor.
Assay [20] in a line: Tested for the velocity of 2.8 mM compound relative to that of 2.8 mM MgATP in the assay. In short, it runs like this: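 E. coli TK substrate test. 0.5 h after adding inhibitor, the mixture was diluted to 2.8 mM derivative in thymidine assay medium without ATP and with 1.42 mM MnCl2. Incubated 15 min at 37 °C, in the linear range. [14C]TMP formed was compared with that from 2.8 mM ATP under the same conditions.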

Assay [21] can be described thus: as §2.

Where “and” joins values, the source holds several entries; their conditions need not be identical. Equal values may be shown once. A value given as a limit tells only on which side of the number the result lay.

Sequence of Thymidine kinase (Escherichia coli) (P23331 whole entry, looked up): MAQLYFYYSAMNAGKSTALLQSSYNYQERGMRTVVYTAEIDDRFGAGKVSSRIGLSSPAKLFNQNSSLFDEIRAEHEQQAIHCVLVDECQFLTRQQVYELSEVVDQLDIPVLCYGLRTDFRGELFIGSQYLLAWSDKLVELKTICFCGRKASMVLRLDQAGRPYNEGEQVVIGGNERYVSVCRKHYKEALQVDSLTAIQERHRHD

The term inhibition denotes the drop in the measured response relative to a control, in per cent. On to `O=C(CI)NCCCCCCCCNc1ncnc2c1ncn2[C@@H]1O[C@H](COP(=O)(O)OP(=O)(O)OP(=O)(O)O)[C@@H](O)[C@H]1O`, for which the Relative velocity amounted to 1.26 in assay [1], 1.79 in [6], 2.81 in assay [7] and 1.82 in assay [8]. Further, the inhibition was found to be 35% in [2]; 0% in assay [3]; 30% in assay [4]; 47% in [9]; 41% in assay [11]; 19% in assay [12]. In assay [5], this compound displayed an Inactivation greater than 90%. For the same compound, the Relative affinity in [10] worked out at 0.011.

The term Km denotes the substrate concentration at which the rate is half of its maximum. Turning to `CN(CCCN(C)C(=O)CCCCNc1ncnc2c1ncn2[C@@H]1O[C@H](COP(=O)(O)OP(=O)(O)OP(=O)(O)O)[C@@H](O)[C@H]1O)C(=O)CCCCNC(=O)OCc1ccccc1`, the Km worked out at 100 µM in assay [13], 320 µM in [14], 180 µM in [15] and 270 µM in assay [17]. Moreover, the Vmax was 45% and 35% and 23% in [16]; 75% in assay [18].

As for `CN(CCCCN(C)c1ncnc2c1ncn2[C@@H]1O[C@H](COP(=O)(O)OP(=O)(O)OP(=O)(O)O)[C@@H](O)[C@H]1O)C(=O)CCCCCNC(=O)CI`, the inhibition in [2] was found to be 0%; in assay [3] it was 53%; in assay [9], 0%; in [11], 0%; in assay [12] it was 11%. The same compound displayed a Relative affinity in [19] of 0.56. The compound also had a Velocity in assay [20] greater than 13%. This compound displayed a Relative inactivation in assay [21] greater than 80.
